Data taken from publication PMC5148670 (Journal of medicinal chemistry, 2016).
Positions count from the first letter of the chain named. Where two headings read alike, the source gives them in different places.

Experiments:
C311S mutant of SETD8 = target: T1, C311S mutant of SETD8 (Homo sapiens, UniProt Q9NQR1, C311S); test: Mass spectrometry of covalent modification, SETD8 C311S mutant; format: binding
T1 sequence (Q9NQR1 232-393 C311S): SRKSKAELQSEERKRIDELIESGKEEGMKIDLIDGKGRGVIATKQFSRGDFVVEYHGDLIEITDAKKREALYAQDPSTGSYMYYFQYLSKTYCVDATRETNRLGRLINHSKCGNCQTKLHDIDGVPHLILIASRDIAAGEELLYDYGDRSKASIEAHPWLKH
In short: (§1)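 Catalytic domain of SETD8 (wild type, C311S or C343S; the C311S protein carried a His tag) at 7 μM was incubated with 20–200 μM test compound in water for over 3 h. Samples were analysed by electrospray LC/MS time-of-flight to detect covalent adducts. Masses of each protein without compound were recorded as controls.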

PRC2 = PRC2 (Homo sapiens, UniProt Q15910); test: Mass spectrometry of covalent labeling, PRC2; format: binding
SETD8 [1] = target: T2, SETD8 (Homo sapiens, UniProt Q9NQR1); test: Residual enzymatic activity of the purified 3-SETD8 adduct; format: biochemical; conditions: purified monomer and dimer of 3-SETD8 adduct
T2 sequence (Q9NQR1 232-393): T1 sequence (Q9NQR1 232-393 C311S) with S80C
In short: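 SETD8 was incubated with the covalent test compound until adduct formation was complete by MS. The adduct was purified by gel filtration, giving monomer and dimer forms that interconvert. Each form was then tested in the enzymatic assay and compared with wild-type SETD8.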

SMYD3 = target: T3, SMYD3 (Homo sapiens, UniProt Q9H7B4); test: Mass spectrometry of covalent labeling, SMYD3; format: binding
T3 sequence (Q9H7B4 1-428): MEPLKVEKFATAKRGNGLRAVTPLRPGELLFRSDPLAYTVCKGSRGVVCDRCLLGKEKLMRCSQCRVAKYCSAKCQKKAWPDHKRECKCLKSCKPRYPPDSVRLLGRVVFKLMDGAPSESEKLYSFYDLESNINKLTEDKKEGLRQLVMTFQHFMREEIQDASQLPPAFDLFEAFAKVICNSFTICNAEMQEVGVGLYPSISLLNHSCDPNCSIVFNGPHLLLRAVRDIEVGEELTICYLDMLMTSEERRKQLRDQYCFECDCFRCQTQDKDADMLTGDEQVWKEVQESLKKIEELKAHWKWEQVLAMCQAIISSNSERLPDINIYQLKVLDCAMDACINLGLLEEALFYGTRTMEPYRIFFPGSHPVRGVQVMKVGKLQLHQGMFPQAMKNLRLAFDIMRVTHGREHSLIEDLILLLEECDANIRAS

SETD8 [2] = target: T2, SETD8; test: SETD8 scintillation proximity assay; format: biochemical
C343S mutant of SETD8 = target: T4, C343S mutant of SETD8 (Homo sapiens, UniProt Q9NQR1, C343S); test: Mass spectrometry of covalent modification, SETD8 C343S mutant; format: binding
T4 sequence (Q9NQR1 232-393 C343S): T1 sequence (Q9NQR1 232-393 C311S) with S80C, C112S
In short: as §1

SETD8 [3] = target: T2, SETD8; test: Mass spectrometry of covalent modification, wild-type SETD8; format: binding; conditions: for covalent adduct formation by MS: purified SETD8 with full SET domain, 3 hours incubation
In short: as §1

SMYD2 = SMYD2 (Homo sapiens, UniProt Q9NRG4); test: Mass spectrometry of covalent labeling, SMYD2; format: binding
[4] = tested on: 28 other methyltransferases; test: Methyltransferase selectivity assays; format: biochemical
[5] = tested on: H4K20me mark in HeLa cells; test: H4K20me mark in HeLa cells; format: cell-based; conditions: up to 10μM
SETD8 [6] = conditions: cited from earlier work

SMYD2, sequence (Q9NRG4 whole entry, species assumed): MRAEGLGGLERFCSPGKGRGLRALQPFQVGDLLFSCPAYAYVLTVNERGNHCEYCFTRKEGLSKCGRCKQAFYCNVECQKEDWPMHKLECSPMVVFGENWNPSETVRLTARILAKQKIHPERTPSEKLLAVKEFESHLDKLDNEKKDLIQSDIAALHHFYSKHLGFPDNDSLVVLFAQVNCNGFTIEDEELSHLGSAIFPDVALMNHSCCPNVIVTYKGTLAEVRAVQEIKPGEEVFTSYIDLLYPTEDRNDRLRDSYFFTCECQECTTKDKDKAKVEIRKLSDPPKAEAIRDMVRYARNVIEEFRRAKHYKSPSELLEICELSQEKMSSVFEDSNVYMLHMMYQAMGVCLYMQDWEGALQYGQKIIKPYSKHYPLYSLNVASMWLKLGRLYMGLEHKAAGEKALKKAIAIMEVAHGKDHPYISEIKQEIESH
PRC2, sequence (Q15910 whole entry): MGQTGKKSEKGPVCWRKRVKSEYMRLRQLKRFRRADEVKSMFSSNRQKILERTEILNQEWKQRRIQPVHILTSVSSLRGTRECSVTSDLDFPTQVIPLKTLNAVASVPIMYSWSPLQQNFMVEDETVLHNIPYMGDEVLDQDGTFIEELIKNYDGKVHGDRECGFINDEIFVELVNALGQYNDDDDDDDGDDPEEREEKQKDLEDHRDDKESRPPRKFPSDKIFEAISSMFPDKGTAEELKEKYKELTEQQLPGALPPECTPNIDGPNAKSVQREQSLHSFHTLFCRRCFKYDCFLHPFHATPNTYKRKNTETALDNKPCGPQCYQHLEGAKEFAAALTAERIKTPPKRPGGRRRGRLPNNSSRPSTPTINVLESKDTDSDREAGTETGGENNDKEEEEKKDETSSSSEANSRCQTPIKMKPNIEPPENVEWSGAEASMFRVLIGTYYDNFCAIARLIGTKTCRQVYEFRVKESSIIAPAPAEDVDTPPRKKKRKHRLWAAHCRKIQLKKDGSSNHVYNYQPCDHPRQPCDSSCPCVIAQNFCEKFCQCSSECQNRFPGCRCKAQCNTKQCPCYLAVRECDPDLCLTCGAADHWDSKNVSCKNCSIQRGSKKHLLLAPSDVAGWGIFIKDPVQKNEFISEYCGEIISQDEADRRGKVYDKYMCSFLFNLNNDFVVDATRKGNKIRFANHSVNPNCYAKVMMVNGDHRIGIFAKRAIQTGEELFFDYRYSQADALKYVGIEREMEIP
PRC2, sequence (O75530 whole entry partner): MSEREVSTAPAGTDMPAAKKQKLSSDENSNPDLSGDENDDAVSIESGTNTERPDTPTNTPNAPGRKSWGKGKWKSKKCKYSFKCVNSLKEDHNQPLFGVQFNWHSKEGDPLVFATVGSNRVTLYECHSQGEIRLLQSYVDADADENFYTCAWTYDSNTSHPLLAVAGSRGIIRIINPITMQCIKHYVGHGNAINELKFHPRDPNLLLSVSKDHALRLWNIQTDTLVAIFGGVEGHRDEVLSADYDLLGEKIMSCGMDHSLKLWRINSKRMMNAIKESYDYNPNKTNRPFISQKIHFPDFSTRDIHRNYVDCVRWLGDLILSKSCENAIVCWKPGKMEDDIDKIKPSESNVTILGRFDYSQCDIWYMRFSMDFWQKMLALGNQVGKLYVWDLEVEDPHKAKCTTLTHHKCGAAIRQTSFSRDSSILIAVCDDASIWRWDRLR
PRC2, sequence (Q15022 whole entry partner): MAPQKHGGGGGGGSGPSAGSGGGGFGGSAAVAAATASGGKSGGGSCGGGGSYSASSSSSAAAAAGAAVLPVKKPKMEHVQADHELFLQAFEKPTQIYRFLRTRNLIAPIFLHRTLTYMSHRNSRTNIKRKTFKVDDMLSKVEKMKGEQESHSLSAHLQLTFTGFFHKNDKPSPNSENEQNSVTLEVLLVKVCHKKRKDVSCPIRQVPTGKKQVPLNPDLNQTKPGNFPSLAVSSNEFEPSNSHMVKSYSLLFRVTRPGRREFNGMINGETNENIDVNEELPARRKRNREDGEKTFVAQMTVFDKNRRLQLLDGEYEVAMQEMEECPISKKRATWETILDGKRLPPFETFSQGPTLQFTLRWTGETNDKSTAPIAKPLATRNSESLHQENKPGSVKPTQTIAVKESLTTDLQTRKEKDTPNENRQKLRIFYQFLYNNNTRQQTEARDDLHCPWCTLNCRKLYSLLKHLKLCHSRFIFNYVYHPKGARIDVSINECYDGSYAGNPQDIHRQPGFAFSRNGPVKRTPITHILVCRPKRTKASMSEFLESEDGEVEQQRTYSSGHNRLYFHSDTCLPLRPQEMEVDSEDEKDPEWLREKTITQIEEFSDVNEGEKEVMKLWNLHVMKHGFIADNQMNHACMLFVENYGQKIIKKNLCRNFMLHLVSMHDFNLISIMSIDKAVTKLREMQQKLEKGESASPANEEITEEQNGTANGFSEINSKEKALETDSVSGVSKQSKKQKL

Row | covalent adduct formation by MS (C311S mutant of SETD8) | labeling by MS analysis (PRC2) | enzymatic activity retained by adduct relative to wild-type SETD8 (SETD8 [1]) | labeling by MS analysis (SMYD3) | Hillslope (SETD8 [2]; incubation with SETD8 for 1 or 5 hours, both incubation times) | covalent adduct formation by MS (C343S mutant of SETD8) | covalent modification of SETD8 in presence of glutathione (SETD8 [3]; 5 mM glutathione (GSH)) | labeling by MS analysis (SMYD2) | activity in the SETD8 biochemical assay (SETD8 [2]) | Molecule | covalent adduct formation by MS (SETD8 [3]) | selectivity for SETD8 over other methyltransferases [4] | selectivity for SETD8 over other methyltransferases ([4]; listed as MS453) | reduction in the H4K20me mark [5] | mechanism of action (SETD8 [6]) | IC50 (SETD8 [6]; read-out: potency in vitro)
1 | did not form an adduct | no labeling | about 10% | no labeling | 1.2 | formed a single-modified adduct | not affected | no labeling |  | C=CC(=O)NCCCNc1nc(N2CCCC2)nc2cc(OC)c(OC)cc12 [compound 3, N-(3-((6,7-Dimethoxy-2-(pyrrolidin-1-yl)quinazolin-4-yl)amino)propyl)acrylamide] | efficiently forms a single-modified covalent adduct | selective for SETD8 over 30 other methyltransferases | selective for SETD8 against 28 other methyltransferases | did not observe significant reduction |  | 
2 |  |  |  |  |  |  |  |  | inactive | C=CC(=O)NCCCN(C)c1nc(N2CCCC2)nc2cc(OC)c(OC)cc12 [compound 4, N-(3-((6,7-Dimethoxy-2-(pyrrolidin-1-yl)quinazolin-4-yl)(methyl)amino)propyl)acrylamide] | did not covalently modify SETD8 |  |  |  |  | 
3 |  |  |  |  |  |  |  |  |  | nauhoic acid A |  |  |  |  | SAM-competitive | 6.5 µM
